Values after ≈ are worked out from the molar mass of the structure shown. Some results are limits rather than exact numbers.

The test system of experiment [1] is SK-MEL-2. Put plainly: In vitro percent inhibition of SK-MEL-2 cells, malignant melanoma. In kind it is functional, Homo sapiens. On the set-up: concentration or dose not given beside the values.
In experiment [2] the test system is SK-MEL-2. Kind of experiment: In vitro growth inhibition of SK-MEL-2, malignant melanoma. Type of experiment: functional, cell-based. The note with it: Homo sapiens. A digest of the protocol:
(§1)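 Human tumor lines screened in-house: KB, A549, MCF-7, CAKI-1 and SK-MEL-2. Read-out was SRB staining with absorbance at 562 nm.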

In another experiment the test system is A549 (Homo sapiens). Put plainly: In vitro percent inhibition of A549, lung carcinoma.
In experiment [3] the test system is KB. Put plainly: In vitro growth inhibition of KB, epidermoid carcinoma of the nasopharynx. The note with it: Homo sapiens. Type of experiment: functional, cell-based. A digest of the protocol: as §1
Experiment [4] concerns KB. Put plainly: In vitro epidermoid carcinoma of the nasopharynx. Type of experiment: functional, Homo sapiens. Put shortly:
as §1

A further experiment deals with A549. Kind of experiment: In vitro growth inhibition of A549, lung carcinoma. Type of experiment: functional, cell-based. As to conditions: Homo sapiens. Put shortly: as §1
For a further experiment, the system named is MCF7. Kind of experiment: In vitro growth inhibition of MCF-7, breast adenocarcinoma. Type of experiment: functional, cell-based. As to conditions: Homo sapiens. Put shortly:
as §1

Experiment [5] relates to CAKI-1. Put plainly: In vitro growth inhibition of CAKI-1, Kidney carcinoma. The note with it: Homo sapiens. Type of experiment: functional, cell-based. A digest of the protocol:
as §1

The subject of experiment [6] is CAKI-1. Kind of experiment: In vitro percent inhibition of CAKI-1, Kidney carcinoma. In kind it is functional, Homo sapiens. On the set-up: concentration or dose not given beside the values.
In experiment [7] the test system is SK-MEL-2. Kind of experiment: In vitro growth inhibition of SK-MEL-2, malignant melanoma. Type of experiment: functional, cell-based. The note with it: Homo sapiens. Put shortly: as §1
Experiment [8] relates to SK-MEL-2. Kind of experiment: In vitro percent inhibition of growth of SK-MEL-2, malignant melanoma. Type of experiment: functional, Homo sapiens.
Experiment [9] relates to CAKI-1. Kind of experiment: In vitro percent inhibition of growth of CAKI-1, Kidney carcinoma. In kind it is functional, Homo sapiens.
In another experiment the target is DNA topoisomerase II (Homo sapiens, UniProt P11388+Q02880). Kind of experiment: In vitro activity against mammalian topoisomerase II measured as ATP-dependent unknotting of P4 DNA compared to enzyme and DNA control. Type of experiment: protein assay. As to conditions: concentration not given here. Put shortly:
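Topo II inhibition read as ATP-dependent unknotting of P4 DNA, compared with enzyme-only and DNA-only control reactions.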

Experiment [10] deals with T1, DNA topoisomerase 1 (Homo sapiens) (UniProt P11387).
T1 sequence (whole entry): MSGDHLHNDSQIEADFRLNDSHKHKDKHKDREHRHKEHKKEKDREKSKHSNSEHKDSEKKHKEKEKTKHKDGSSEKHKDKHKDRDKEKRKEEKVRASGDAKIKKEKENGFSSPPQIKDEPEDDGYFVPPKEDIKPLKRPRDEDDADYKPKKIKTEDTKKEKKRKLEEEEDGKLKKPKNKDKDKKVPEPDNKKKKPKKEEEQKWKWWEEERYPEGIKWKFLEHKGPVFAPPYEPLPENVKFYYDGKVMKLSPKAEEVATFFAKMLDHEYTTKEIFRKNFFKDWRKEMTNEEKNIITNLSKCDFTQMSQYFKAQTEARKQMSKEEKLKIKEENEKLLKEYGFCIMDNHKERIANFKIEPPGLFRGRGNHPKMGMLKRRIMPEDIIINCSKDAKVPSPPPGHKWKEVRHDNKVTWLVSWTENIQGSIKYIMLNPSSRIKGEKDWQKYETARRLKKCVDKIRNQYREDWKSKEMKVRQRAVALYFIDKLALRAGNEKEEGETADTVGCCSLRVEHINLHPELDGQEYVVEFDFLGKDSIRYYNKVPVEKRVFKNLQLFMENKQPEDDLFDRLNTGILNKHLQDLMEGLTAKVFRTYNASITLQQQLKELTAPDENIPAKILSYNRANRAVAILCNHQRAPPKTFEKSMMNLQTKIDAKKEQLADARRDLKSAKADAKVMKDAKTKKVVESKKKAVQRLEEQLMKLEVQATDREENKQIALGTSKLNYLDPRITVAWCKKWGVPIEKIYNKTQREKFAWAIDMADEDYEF
Put plainly: In vitro inhibition against topoisomerase I activity Measured as ATP independent relaxation of supercoiled plasmid DNA compared to enzyme and DNA control reaction relative to Camptothecin (100 uM). A digest of the protocol:
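Topo I inhibition read as ATP-independent relaxation of supercoiled plasmid DNA, compared with enzyme and DNA control reactions. Camptothecin at 100 μM was the positive control.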

The next experiment addresses Tubulin. Type of experiment: protein-complex assay.

Take `CSc1ccc2c(cc1=O)[C@@H](NC(=O)c1ccc(N)cc1)CCc1cc(O)c(O)c(O)c1-2`: the Inhibition (commonly the change of the read-out against control, counted positive when it falls) was 0% in the experiment on SK-MEL-2 [1], 39% in the experiment on A549 (Homo sapiens), 35% in the experiment with KB [4] and 13% in the experiment on CAKI-1 [6]. For the same compound, the concentration giving a half-maximal response (EC50) – broadly, the concentration needed to bring the measured effect to its halfway point – in the experiment on SK-MEL-2 [2] was above 18 µg/mL; with KB [3] it was above 18 µg/mL; with A549, above 18 µg/mL; in the experiment with MCF7, 14.8 µg/mL (≈ 32.9 µM); in the experiment with CAKI-1 [5], above 18 µg/mL.

Consider `COC(=O)Oc1cc2c(c(OC(=O)OC)c1OC(=O)OC)-c1ccc(SC)c(=O)cc1[C@@H](NC(=O)c1ccc([N+](=O)[O-])cc1)CC2`, for which the concentration giving a half-maximal response (EC50) with SK-MEL-2 [7] was above 26.2 µg/mL; with KB [3] it was 6.5 µg/mL (≈ 9.93 µM); with A549 it was 24.2 µg/mL (≈ 37 µM); in the experiment with MCF7 it was 13.1 µg/mL (≈ 20 µM); in the experiment on CAKI-1 [5] it was above 26.2 µg/mL. In addition, the figures for the Inhibition with SK-MEL-2 [8] and with CAKI-1 [9] were 44% and 38%, respectively. Moreover, the inhibition (on DNA topoisomerase II; in experiment [10]) was 0% in each case. The IC50 (in general, the midpoint of a concentration-inhibition curve) against Tubulin was above 40 µM.

For the origin of these results see ChEMBL document CHEMBL1131236, “Antitumor agents. 185. Synthesis and biological evaluation of tridemethylthiocolchicine analogues as novel topoisomerase II inhibitors” (J Med Chem, 1998).
